Consider 25 compounds from ChEMBL document CHEMBL4480462, “HPLC-Based Activity Profiling for Antiprotozoal Compounds in the Endemic Iranian Medicinal Plant Helichrysum oocephalum” (J Nat Prod, 2019).

As usually defined, the IC50 is the concentration needed to halve the response being measured.

The test system of data set [1] is L6. The data set can be described thus: Cytotoxicity against rat L6 cells. Format: cell-based. A digest of the protocol: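 Rat skeletal myoblast L6 cells were exposed to 11 3-fold serial drug dilutions covering 100 to 0.001 μg/mL, with podophyllotoxin as reference. IC50 was calculated by linear regression. Runs were single and repeated at least two times, and the figure is the mean of two independent assays.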

Data set [2] in a line: Selectivity index, ratio of IC50 for rat L6 cells to IC50 for axenic amastigotes. An outline of the steps:
(§1)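 The selectivity index is the IC50 in L6 cells divided by the IC50 in the named parasite. Each IC50 comes from 11-step 3-fold dilution series (100 to 0.001 μg/mL) fitted by linear regression and averaged over two independent assays.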

The subject of data set [3] is Plasmodium falciparum. The experiment in a line: Antiplasmodial activity against Plasmodium falciparum NF54 infected in human erythrocytes assessed as reduction in [3H]-hypoxanthine incorporation pretreated for 48 hrs followed by [3H]-hypoxanthine addition measured after 24 hrs by liquid scintillation counting method. It is filed as functional, organism-based. A digest of the protocol: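 Erythrocytic-stage NF54 parasites were tested over 11 3-fold serial dilutions from 100 to 0.001 μg/mL, with chloroquine as reference. IC50 was derived by linear regression. Runs were single and repeated at least twice, and the value given is the mean of two independent assays.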

For data set [4], the system named is Leishmania donovani. The data set can be described thus: Antileishmanial activity against Leishmania donovani MHOM-ET-67/L82 axenic amastigotes after 70 hrs by resazurin staining based fluorescence assay. Format: functional, organism-based. The conditions noted are these: MHOM-ET-67/L82, 70 h. A digest of the protocol:
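Axenically grown amastigotes of strain MHOM-ET-67/L82 were exposed to serial drug dilutions of 11 3-fold steps spanning 100 to 0.001 μg/mL, with miltefosine as reference. IC50 was obtained by linear regression. Each assay was run singly and repeated at least twice, and the reported value is the average of two independent assays.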
In general terms: Resazurin is reduced to fluorescent resorufin, in cell work by metabolically active cells.

Data set [5] in a line: Selectivity index, ratio of IC50 for rat L6 cells to IC50 for Plasmodium falciparum NF54 infected in human erythrocytes. It is filed as toxicity, cell-based. The conditions noted are these: read-out: Ratio IC50. A digest of the protocol: as §1

Molecules are shown by their SMILES.

`CCC(C)C(=O)c1c(O)c(CC=C(C)C)c(O)c2c1OC1(C2)OC(C)=C(C)C1=O` (configuration not stated): the IC50 in data set [1] turned out to be 13.2 µM; in data set [3], 7.6 µM; in data set [4] it was 1.7 µM. Also, in data set [2], the “Ratio IC50” value is given as 7.6. The selectivity ratio in data set [5] was found to be 4.8.

Consider `Cc1oc(=O)c(Cc2c(O)c(C)c(C)oc2=O)c(O)c1C`, for which the values for the concentration for half-maximal inhibition (IC50) in data set [1], in data set [3] and in data set [4] were 26.5 µM, 22.3 µM and 15.7 µM, respectively. Besides, in data set [2], the “Ratio IC50” value amounted to 1.7. In addition, the selectivity ratio in data set [5] worked out at 2.5.

Regarding `CCC(C)C(=O)c1c(O)c(CC=C(C)CCC=C(C)C)c(O)c(Cc2c(O)c(C)c(C)oc2=O)c1O` (configuration not stated), the IC50 was 48.3 µM in data set [1], 2.6 µM in data set [3] and 4.4 µM in data set [4]. In data set [2], the “Ratio IC50” value came to 11.1. In addition, the selectivity ratio in data set [5] amounted to 7.7.

For the compound `CC(=O)c1c(O)c(Cc2c(O)c(C)c(C)oc2=O)c(O)c2c1OC(C)(C)C=C2`, the concentration for half-maximal inhibition (IC50) is 53.1 µM in data set [1], 11.3 µM in data set [3] and 1.8 µM in data set [4]. Also, the “Ratio IC50” value in data set [2] turned out to be 29.7. In addition, the selectivity ratio in data set [5] came out at 4.7.

As for `CC(C)=CCCC(C)=CCc1c(O)c(Cc2c(O)c(C)c(C)oc2=O)c(O)c(C(=O)C(C)C)c1O`, the half-inhibitory concentration (IC50) in data set [1] came to 38.4 µM; in data set [3], 5.7 µM; in data set [4], 3.1 µM. In addition, the “Ratio IC50” value in data set [2] worked out at 12.3. The selectivity ratio in data set [5] was 9.6.

Take `CC(C)=CCc1c(O)c2c(c(C(=O)C(C)C)c1O)OC1(C2)OC(C)=C(C)C1=O` (configuration not stated): the IC50 stood at 20.1 µM in data set [1], 22.7 µM in data set [3] and 1.9 µM in data set [4]. In addition, the “Ratio IC50” value in data set [2] is on record as 10.5. For the same compound, in data set [5], the selectivity ratio was determined as 1.9.

`CCc1oc(=O)c(Cc2c(O)c3c(c(C(=O)C(C)C)c2O)OC(C)(CCC=C(C)C)C=C3)c(O)c1C` (racemic): the IC50 in data set [1] amounted to 21.4 µM; in data set [3], 9.3 µM; in data set [4], 1.9 µM. In addition, the “Ratio IC50” value in data set [2] was found to be 11.2. The selectivity ratio in data set [5] turned out to be 2.3.

With `CCc1oc(=O)c(Cc2c(O)c(CC=C(C)CCC=C(C)C)c(O)c(C(=O)C(C)C)c2O)c(O)c1C`, the results for the IC50 in data set [1], in data set [3] and in data set [4] were 39.7 µM, 3.8 µM and 2.7 µM, respectively. Also, the “Ratio IC50” value in data set [2] was found to be 15. Moreover, in data set [5], the selectivity ratio worked out at 11.3.

Turning to `CCC1=C(C)C(=O)C2(Cc3c(O)c(CC=C(C)C)c(O)c(C(=O)C(C)C)c3O2)O1` (configuration not stated), the IC50 in data set [1] worked out at 43 µM; in data set [3], 18 µM; in data set [4] it was 6 µM. In data set [2], the “Ratio IC50” value is reported as 7.2. Besides, the selectivity ratio in data set [5] was 2.1.

With `CCC1=C(C)C(=O)C2(Cc3c(O)c(CC=C(C)C)c(O)c(C(C)=O)c3O2)O1` (configuration not stated), the 50% inhibitory concentration (IC50) worked out at 55.1 µM in data set [1], 23.1 µM in data set [3] and 5.8 µM in data set [4]. In addition, the “Ratio IC50” value in data set [2] is recorded as 9.5. In data set [5], the selectivity ratio is 2.3.

Take `CCc1oc(=O)c(Cc2c(O)c(Cc3c(O)c(C)c(CC)oc3=O)c(O)c(C(=O)C(C)C)c2O)c(O)c1C`: the IC50 in data set [1] is 57.6 µM; in data set [3], 8.6 µM; in data set [4], 2.5 µM. The “Ratio IC50” value in data set [2] turned out to be 22.9. Besides, the selectivity ratio in data set [5] stood at 4.4.

Take `CC(C)=CCCC(C)=CCc1c(O)c2c(c(C(=O)C(C)C)c1O)OC1(C2)OC(C)=C(C)C1=O` (configuration not stated): the results for the half-inhibitory concentration (IC50) in data set [1], in data set [3] and in data set [4] were 18.8 µM, 7.2 µM and 2.2 µM, respectively. Also, the “Ratio IC50” value in data set [2] is recorded as 8.5. Also, in data set [5], the selectivity ratio came to 5.5.

Turning to `CC(=O)c1c(O)c(CC=C(C)C)c(O)c2c1OC1(C2)OC(C)=C(C)C1=O` (configuration not stated), the IC50 was 56.3 µM in data set [1], 14.6 µM in data set [3] and 5.1 µM in data set [4]. Besides, the “Ratio IC50” value in data set [2] worked out at 11.1. Moreover, the selectivity ratio in data set [5] was found to be 3.9.

Consider `CC(=O)c1c(O)c(CC=C(C)CCC=C(C)C)c(O)c2c1OC1(C2)OC(C)=C(C)C1=O` (configuration not stated), for which the values for the half-inhibitory concentration (IC50) in data set [1], in data set [3] and in data set [4] were 43.4 µM, 23.9 µM and 2.8 µM, respectively. Besides, in data set [2], the “Ratio IC50” value is 15.6. For the same compound, the selectivity ratio in data set [5] came to 2.2.

`CCc1oc(=O)c(Cc2c(O)c(C)c(C)oc2=O)c(O)c1C`: the IC50 in data set [1] came to 43.9 µM; in data set [3], 18.1 µM; in data set [4], 15.5 µM. For the same compound, the “Ratio IC50” value in data set [2] is 2.8. In data set [5], the selectivity ratio is 3.4.

With `CCc1oc(=O)c(Cc2c(O)c(CC=C(C)C)c(O)c(C(=O)C(C)C)c2O)c(O)c1C`, the values for the half-inhibitory concentration (IC50) in data set [1], in data set [3] and in data set [4] were 52.2 µM, 7.4 µM and 13.7 µM, respectively. For the same compound, in data set [2], the “Ratio IC50” value came out at 3.8. The selectivity ratio in data set [5] was 7.6.

In the case of `CCc1oc(=O)c(Cc2c(O)c(CC=C(C)C)c(O)c(C(=O)C(C)CC)c2O)c(O)c1C` (configuration not stated), the concentration for half-maximal inhibition (IC50) in data set [1] is 37.8 µM; in data set [3], 2.5 µM; in data set [4], 16.8 µM. Moreover, the “Ratio IC50” value in data set [2] was found to be 2.25. Also, in data set [5], the selectivity ratio was found to be 5.36.

Take `CCC(C)C(=O)c1c(O)c(CC=C(C)C)c(O)c(Cc2c(O)c(C)c(C)oc2=O)c1O` (configuration not stated): the half-inhibitory concentration (IC50) was found to be 55.5 µM in data set [1], 5.5 µM in data set [3] and 4.8 µM in data set [4]. Besides, the “Ratio IC50” value in data set [2] was 11.5. In data set [5], the selectivity ratio worked out at 7.9.

With `COc1cc([C@@H]2c3cc4c(cc3[C@H](O)[C@H]3COC(=O)[C@H]23)OCO4)cc(OC)c1OC` [PODOFILOX], half-maximal inhibition in data set [1] (IC50) required 0.005 µM.

As for `CCc1oc(=O)c(Cc2c(O)c(CC=C(C)CCC=C(C)C)c(O)c(C(=O)C(C)CC)c2O)c(O)c1C` (configuration not stated), the 50% inhibitory concentration (IC50) in data set [1] turned out to be 36.3 µM; in data set [3], 1.2 µM; in data set [4] it was 5.6 µM. In addition, in data set [2], the “Ratio IC50” value turned out to be 6.4. The selectivity ratio in data set [5] was 15.7.

On to `CCc1oc(=O)c(Cc2c(O)c(C)c(CC)oc2=O)c(O)c1C` [HELIPYRONE], for which the values for the IC50 in data set [1], in data set [3] and in data set [4] were 54.3 µM, 8.9 µM and 14.9 µM, respectively. In data set [2], the “Ratio IC50” value came out at 3.6. Besides, in data set [5], the selectivity ratio stood at 5.4.

On to `CCC(=O)c1c(O)c(CC=C(C)C)c(O)c2c1OC1(C2)OC(C)=C(C)C1=O` (configuration not stated), for which the figures for the IC50 in data set [1], in data set [3] and in data set [4] were 44.1 µM, 31.7 µM and 7.1 µM, respectively. Besides, the “Ratio IC50” value in data set [2] is given as 6.2. Besides, in data set [5], the selectivity ratio was found to be 0.8.

Take `CCc1oc(=O)c(Cc2c(O)c(C(=O)C(C)C)c(O)c3c2O[C@@]2(C)CC[C@@H]4[C@H]2[C@H]3C4(C)C)c(O)c1C`: the IC50 was found to be 12 µM in data set [1], 7.12 µM in data set [3] and 2 µM in data set [4]. Further, the “Ratio IC50” value in data set [2] is listed as 6. Moreover, the selectivity ratio in data set [5] came out at 1.7.

As for `CC(C)=CCc1c(O)c(Cc2c(O)c(C)c(C)oc2=O)c(O)c(C(=O)C(C)C)c1O`, the half-maximal inhibitory concentration (IC50) in data set [1] stood at 61.1 µM; in data set [3], 8 µM; in data set [4], 5.8 µM. In addition, the “Ratio IC50” value in data set [2] is recorded as 10.4. Also, the selectivity ratio in data set [5] was found to be 5.5.

As for `CCCCCCCCCCCCCCCCOP(=O)([O-])OCC[N+](C)(C)C` [MILTEFOSINE], in data set [4], the IC50 turned out to be 0.285 µM.
